Published values from different studies.
Each line is one published result; the experiments were not run side by side.
Target: Calcium/calmodulin-dependent protein kinase type 1 (CAMK1, Homo sapiens, UniProt Q14012)

With `CCN(CC)c1ccc(C2=NNC(=O)CC2C)cc1[N+](=O)[O-]` (centres unmarked) the remaining activity was 89% (enzyme activity, inhibitor; 10 µM).
For `CCCCNc1ncc2c(-c3ccc(F)cc3)nn(C[C@H]3CC[C@H](N)CC3)c2n1`, the inhibition was 2.2% (target engagement in cells, inhibitor, chemoproteomics; 20 mM).
For `COc1cc2ncnc(Nc3ccc(F)c(Cl)c3)c2cc1OCCCN1CCOCC1`, the remaining signal was 102% (cell-free assay; 0.5 µM).
For `Cc1cc(-n2nc(Cc3cc(F)cc(C(F)(F)F)c3)nc2C)ccc1C(N)=O`, the remaining binding was 90% (cell-free assay, competition with immobilised ligand; 1 µM).
The remaining signal of `Cc1ccc(NC(=O)c2ccc(C)c(C(F)(F)F)c2)cc1C#Cc1nn(C2CCC(O)CC2)c2ncnc(N)c12` (centres unmarked) is reported as 62% (cell-free assay; 10 µM).
The remaining activity of `O=C(Nc1cnn(-c2csc(C(=O)NC3COC3)c2)c1)Nc1ccccc1Cl` is reported as 87.1% (enzyme activity, inhibitor; 5 µM).
With `O=C(O)[C@@H]1[C@@H](Cn2nnc3ccccc3c2=O)CC[C@H]1C(=O)c1ccc(OCCC2CCOCC2)cc1` the remaining binding was 92% (cell-free assay, competition with immobilised ligand; 1 µM).
With `COc1cccc2c(NCc3ccccc3)nc(-n3c(N)nc4ccccc43)nc12` the inhibition was -2.1% (target engagement in cells, inhibitor, chemoproteomics; 20 mM).
For `CN1CC(Oc2cnc(C#N)cc2-c2ccn3nc(NC(=O)C4CC4)cc3c2)C1`, the inhibition was 1% (enzyme activity, inhibitor; 1 µM).
The inhibition of `Cc1ccc(Nc2nccc(N(C)c3ccc4c(C)n(C)nc4c3)n2)cc1S(N)(=O)=O` is reported as 52% (enzyme activity, inhibitor; 10 µM).
For `Cc1cnc(NC2CCOCC2)nc1-n1cnc(C(=O)NC(CN)c2cc(F)cc(Cl)c2)c1` (centres unmarked), the remaining activity was 88% (enzyme activity, inhibitor, radiometric; 1 µM).
The remaining signal of `N#CCCc1ccc2c(c1)-c1[nH]c3ccc([N+](=O)[O-])cc3c1CC(=O)N2` is reported as 96% (cell-free assay; 0.5 µM).
`CC(C)(O)[C@H]1CC[C@H](Nc2ccc3ncc(-c4cccc(C(F)(F)F)c4)n3n2)CC1` has a remaining activity of 100% (enzyme activity, inhibitor; 1 µM).
With `Cc1sc(C(=O)NC2COC2)cc1-n1cc(NC(=O)Nc2c(F)cccc2Cl)cn1` the remaining activity was 115% (enzyme activity, inhibitor; 10 µM).
For `CCCOc1ccc(OC)c(F)c1C(=O)c1ccc(C(=O)N[C@@H]2CNC[C@H]2NC(=O)c2ccc3[nH]ncc3c2)cc1`, the remaining activity was 34% (enzyme activity, inhibitor; 10 µM).
With `CNC(=O)c1cc(Oc2ccc(NC(=O)Nc3ccc(Cl)c(C(F)(F)F)c3)cc2)ccn1` the inhibition was 9% (enzyme activity, inhibitor; 10 µM).
For `Cn1c(=O)n(-c2ccc(C(C)(C)C#N)cc2)c2c3cc(-c4cnc5ccccc5c4)ccc3ncc21`, the remaining activity was 100% (enzyme activity, inhibitor; 10 µM).
For `O=C(Nc1cnc(Oc2ccc(F)cc2)nc1)N1CCc2ncccc2[C@@H]1c1ccc(F)cc1`, the remaining binding was 73% (cell-free assay, competition with immobilised ligand; 1 µM).
The remaining activity of `COc1cc(Nc2cnc(C#N)c(O[C@H](C)CN(C)C)n2)ncc1-c1cnn(C)c1` is reported as 92% (enzyme activity, inhibitor, radiometric; 1 µM).
For `CN(C)C(=O)Cn1cc(-c2nc([C@@](C)(c3ccc(-c4cnc(N)nc4)cc3)C3CC3)no2)cn1`, the remaining binding was 100% (cell-free assay, competition with immobilised ligand; 1 µM).
With `Nc1nc(Nc2ccccc2)sc1C(=O)c1c(F)cccc1F` the remaining activity was 55% (enzyme activity, inhibitor; 10 µM).
With `Nc1c(C(=O)NCc2ccc(C(=O)NCCCC3CCCCC3)cc2)cnn1-c1ccccc1` the remaining binding was 100% (cell-free assay, competition with immobilised ligand; 0.1 µM).
`COc1cc(Cl)c(C(=O)N[C@@H](CN[C@H]2CC[C@@H](N)CC2)Cc2ccc(C#N)cc2)cc1-c1ccc(CN[C@H](C)c2ccc(C)cc2)o1` gave a remaining activity of 108% (enzyme activity, inhibitor; 1 µM).
`CCc1ccccc1C(=O)Nc1n[nH]c2c(C)c(F)c(C3C(C#N)=C(C)N(C)C(C)=C3C#N)cc12` gave a remaining binding of 76% (cell-free assay, competition with immobilised ligand; 1 µM).
The inhibition of `CCN(CC)CCNC(=O)c1c(C)[nH]c(/C=C2\C(=O)Nc3ccc(F)cc32)c1C` is reported as 21% (enzyme activity, inhibitor; 0.3 µM).
With `O=C(NS(=O)(=O)c1ccc(NCC2CCOCC2)c([N+](=O)[O-])c1)c1ccc(N2CCN(Cc3ccc(C(F)(F)F)cc3-c3ccc(Cl)cc3)CC2)cc1Oc1cnc2[nH]ccc2c1` the remaining binding was 100% (cell-free assay, competition with immobilised ligand; 1 µM).
The remaining signal of `Oc1cccc(-c2nc(N3CCOCC3)c3oc4ncccc4c3n2)c1` is reported as 101% (cell-free assay; 0.5 µM).
`COc1cc(-c2cn(C3CCc4c(F)cccc4N(CC(F)(F)F)C3=O)nn2)ccc1-n1cnc(C)c1` (centres unmarked) has a remaining binding of 100% (cell-free assay, competition with immobilised ligand; 1 µM).
With `COc1cc(-c2cc(-c3ccc(N4CCNCC4)cc3)cnc2C)cc(OC)c1OC` the inhibition was 1% (enzyme activity, inhibitor; 1 µM).
